# Experimental data from different studies.
# PIK3CA I800L: Phosphatidylinositol 4,5-bisphosphate 3-kinase catalytic subunit alpha isoform (PIK3CA, Homo sapiens, UniProt P42336, I800L)
# PIK3CA C420R: Phosphatidylinositol 4,5-bisphosphate 3-kinase catalytic subunit alpha isoform (PIK3CA, Homo sapiens, UniProt P42336, C420R)
# PIK3CA Q546K: Phosphatidylinositol 4,5-bisphosphate 3-kinase catalytic subunit alpha isoform (PIK3CA, Homo sapiens, UniProt P42336, Q546K)
# PIK3CA M1043I: Phosphatidylinositol 4,5-bisphosphate 3-kinase catalytic subunit alpha isoform (PIK3CA, Homo sapiens, UniProt P42336, M1043I)
# PIK3CA H1047Y: Phosphatidylinositol 4,5-bisphosphate 3-kinase catalytic subunit alpha isoform (PIK3CA, Homo sapiens, UniProt P42336, H1047Y)
# PIK3CA: Phosphatidylinositol 4,5-bisphosphate 3-kinase catalytic subunit alpha isoform (PIK3CA, Homo sapiens, UniProt P42336)
# PIK3CA E542K: Phosphatidylinositol 4,5-bisphosphate 3-kinase catalytic subunit alpha isoform (PIK3CA, Homo sapiens, UniProt P42336, E542K)
# PIK3CA E545A: Phosphatidylinositol 4,5-bisphosphate 3-kinase catalytic subunit alpha isoform (PIK3CA, Homo sapiens, UniProt P42336, E545A)
Compound,target,assay,setting,remaining binding [%]
COc1ncc2cc3ccccc3nc2c1C#N,PIK3CA I800L,"cell-free assay, competition with immobilised ligand",5 µM,86
Cc1c(NC(=O)c2cc(C(N)=O)nc3cc(F)ccc23)c(C(F)(F)F)nn1Cc1ccc(C(C)(C)C)cc1,PIK3CA C420R,"cell-free assay, competition with immobilised ligand",1 µM,100
CN(CCCC(F)(F)F)c1nccc(-c2cnn3ncccc23)n1,PIK3CA I800L,binding,1 µM,100
O=C(Nc1c[nH]nc1C(=O)NC1CCNCC1)c1cc(F)cc(F)c1,PIK3CA Q546K,"binding, competition with immobilised ligand",1 µM,100
Cc1cc(-c2cc(C(F)(F)F)ccc2O[C@H]2C[C@@]2(CNS(=O)(=O)c2ccc([N+](=O)[O-])cc2)c2ccc(F)cc2F)[nH]n1,PIK3CA M1043I,"cell-free assay, competition with immobilised ligand",0.3 µM,8.1
Cc1cnc(Nc2ccc(C(=O)N3CCC(N4CCCC4)CC3)cc2)nc1-c1cc2ccccc2s1,PIK3CA Q546K,"binding, competition with immobilised ligand",1 µM,97
Cn1nc(C(=O)NCc2ccc(C(=O)O)cc2)cc1-c1ccc2[nH]ccc2c1,PIK3CA Q546K,"cell-free assay, competition with immobilised ligand",0.1 µM,76
c1cnn2ncc(-c3ccnc(N4CCC45COC5)n3)c2c1,PIK3CA Q546K,binding,1 µM,63
CNC(=O)[C@@H]1CC[C@@H](n2c(-c3ccc4cnccc4c3)nc3ccc(C(=O)NCc4cccc(C(N)=O)c4)cc32)C1,PIK3CA H1047Y,"binding, competition with immobilised ligand",1 µM,100
Nc1ncc2c(n1)-c1c([nH]c3ccc(C#CC4CC4)cc13)CCCC2,PIK3CA Q546K,"binding, competition with immobilised ligand",1 µM,98
C=CC(=O)N1CCC(C(=O)NCC(=O)N2CCN(c3nc(-c4cnc(N)nc4C(F)F)nc(N4CCOCC4)n3)CC2)CC1,PIK3CA,"binding, competition with immobilised ligand",1 µM,0.4
O=C(c1ccc(Nc2ncc(Cl)c(-c3cc4ccccc4s3)n2)cc1)N1CCC(N2CCCC2)CC1,PIK3CA H1047Y,"binding, competition with immobilised ligand",1 µM,70
C[C@@H](c1ccc(-n2cnc3c(N)ncnc32)cc1)N1CCc2nn(C)c(Cc3ccccc3)c2C1=O,"Phosphatidylinositol 4,5-bisphosphate 3-kinase catalytic subunit alpha isoform (PIK3CA, Homo sapiens, UniProt P42336, H1047L)","binding, competition with immobilised ligand",0.1 µM,63
O=C(NCCCN1CCOCC1)c1ccc(Nc2nccc(-c3cc4ccccc4s3)n2)cc1,PIK3CA M1043I,"binding, competition with immobilised ligand",1 µM,80
C[C@@H]1CCN(c2nccc(-c3cnn4ncccc34)n2)C1,PIK3CA E542K,binding,1 µM,82
Cc1c(NC(=O)c2cc(C(N)=O)nc3cc(F)ccc23)c(C(F)(F)F)nn1Cc1ccc(C#N)cc1,PIK3CA H1047Y,"cell-free assay, competition with immobilised ligand",1 µM,86
CN(C)c1ncc(F)c(-c2cnn3ncccc23)n1,PIK3CA E542K,binding,1 µM,69
O=C1CCc2cc(Nc3cc(OC4CCOCC4)c([N+](=O)[O-])cc3Cl)ccc2N1,PIK3CA C420R,"cell-free assay, competition with immobilised ligand",1 µM,97
F[C@@H]1CCN(c2nccc(-c3cnn4ncccc34)n2)C1,"Phosphatidylinositol 4,5-bisphosphate 3-kinase catalytic subunit alpha isoform (PIK3CA, Homo sapiens, UniProt P42336, E545K)",binding,1 µM,100
c1cncc(-c2cccc(Nc3nccc(NC4CCCCC4)n3)c2)c1,PIK3CA E542K,"binding, competition with immobilised ligand",10 µM,88
COc1cnc(Nc2cccc(S(N)(=O)=O)c2)nc1N1CCN(c2ccccc2)C(=O)C1,PIK3CA M1043I,"binding, competition with immobilised ligand",1 µM,85
CN(C)c1nccc(-c2cnn3ncccc23)n1,PIK3CA E545A,binding,1 µM,100
CN1CCN(c2ccc(Nc3nccc(-c4cccc([N+](=O)[O-])c4)n3)cc2C(F)(F)F)CC1,PIK3CA E545A,binding,10 µM,58
O=C(c1ccc(Nc2ncc(Cl)c(-c3ccc(Cl)s3)n2)cc1)N1CCC(N2CCCC2)CC1,PIK3CA,"binding, competition with immobilised ligand",1 µM,100
O=C(NCCCC1CCCCC1)c1ccc(CNC(=O)c2cnn(-c3ccccc3)c2C(F)(F)F)cc1,PIK3CA M1043I,"cell-free assay, competition with immobilised ligand",0.1 µM,68
COc1cnc(Nc2cccc(S(N)(=O)=O)c2)nc1N1CCN(c2ccccc2)CC1,PIK3CA I800L,"binding, competition with immobilised ligand",1 µM,83
Cc1c(-c2ccccc2)oc2c(C(=O)OCCN3CCCCC3)cccc2c1=O,PIK3CA,"cell-free assay, competition with immobilised ligand",0.1 µM,100
O=C(c1ccc(Nc2nccc(-c3cc4ccccc4s3)n2)cc1)N1CCC(N2CCCC2)CC1,PIK3CA I800L,"binding, competition with immobilised ligand",1 µM,100
O=C(NCC1CCOCC1)c1n[nH]cc1NC(=O)c1c(F)cccc1F,PIK3CA,"binding, competition with immobilised ligand",1 µM,100
CCS(=O)(=O)c1cc2cc(C[C@](O)(CC(C)(C)c3ccc(F)cc3C(N)=O)C(F)(F)F)[nH]c2cn1,PIK3CA I800L,"cell-free assay, competition with immobilised ligand",1 µM,73
CN1CCN(c2ccc(Nc3nccc(-c4ccccc4)n3)cc2C(F)(F)F)CC1,PIK3CA Q546K,binding,10 µM,68
CN(C)c1nccc(-c2cnc3ncccn23)n1,PIK3CA H1047Y,binding,1 µM,50
CCN1CCN(Cc2ccc(C(=O)Nc3ccc(C)c(Oc4ccc5c(c4)CC(=O)N5)c3)cc2C(F)(F)F)CC1,PIK3CA C420R,"binding, competition with immobilised ligand",1 µM,100
CN(C)CC#Cc1ccc(OCCCc2sc(N3CCc4cccc(C(=O)Nc5nc6ccccc6s5)c4C3)nc2C(=O)O)c(F)c1,PIK3CA Q546K,"cell-free assay, competition with immobilised ligand",1 µM,79
O=C(NCCCN1CCOCC1)c1ccc(Nc2ncc(Cl)c(-c3ccc(Cl)s3)n2)cc1,PIK3CA E545A,"binding, competition with immobilised ligand",1 µM,100
N[C@@H]1CCN(c2nccc(-c3cnn4ncccc34)n2)C1,PIK3CA I800L,binding,1 µM,71
O=C(NS(=O)(=O)c1ccc(NCC2CCOCC2)c([N+](=O)[O-])c1)c1ccc(N2CCN(Cc3ccc(C(F)(F)F)cc3-c3ccc(Cl)cc3)CC2)cc1Oc1cnc2[nH]ccc2c1,PIK3CA H1047Y,"cell-free assay, competition with immobilised ligand",1 µM,67
